How the values were obtained:
Cathepsin B = Cathepsin B (Homo sapiens, UniProt P07858); test: Inhibitory constant against human cathepsin B using Boc-Leu-Lys-Arg-AMC substrate; details: read-out: Ki app
Cathepsin S = Cathepsin S (Homo sapiens, UniProt P25774); test: Inhibitory constant against human cathepsin S using Z-Val-Val-Arg-AMC substrate; details: read-out: Ki app
Outline: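 Recombinant human cathepsin S at 500 pM in 50 mM MES pH 6.5, 2.5 mM β-mercaptoethanol, 2.5 mM EDTA, 100 mM NaCl, 0.001% BSA, 10% DMSO. 30 min enzyme–inhibitor preincubation at 21–24 °C, 8 inhibitor concentrations. Started with 60 μM Z-Val-Val-Arg-AMC; initial rates by AMC fluorescence (ex 355/em 460). Ki(app) by Morrison tight-binding fit.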

Procathepsin L = Procathepsin L (Homo sapiens, UniProt P07711); test: Inhibitory constant against human cathepsin L using Z-Phe-Arg-AMC substrate; details: read-out: Ki app
Outline: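 Recombinant human cathepsin L at 500 pM in 50 mM MES pH 5.5, 2.5 mM DTT, 2.5 mM EDTA, 10% DMSO. Enzyme preincubated with inhibitor (8 concentrations) 30 min at 21–24 °C. Reaction started with 10 μM Z-Phe-Arg-AMC; AMC fluorescence (ex 355/em 460 nm) over first ~5 min. Ki(app) fitted with Morrison tight-binding model.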

[1] = biological target: Cathepsin K (Homo sapiens) (UniProt P43235); test: Inhibitory constant against human cathepsin K using Z-Phe-Arg-AMC substrate; details: read-out: Ki app
Osteoclast = test: In vitro bone resorption in isolated rabbit osteoclasts; format: functional, cell-based; details: Oryctolagus cuniculus
Outline: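 Bovine bone degraded by isolated rabbit osteoclasts; collagen degradation read by ELISA. 8-point dose–response curves; IC50 derived.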

[2] = Maximum concentration in rat administered with 0.5 mg/kg, iv; format: ADME, organism-based; parameters: dose 0.5 mg/kg, route intravenous; details: in vivo
Rattus norvegicus [3] = test: Mean residence time in rat administered with 0.5 mg/kg, iv; format: functional, organism-based; parameters: dose 0.5 mg/kg
Outline: (§1)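 Rats, three per study, cassette iv dosing of up to four compounds. Formulation DMSO (<20%), PEG 400 (<20%) and water at 0.5 mg/mL per compound, given at 1 mL/kg for 0.5 mg/kg per compound.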

Rattus norvegicus [4] = test: Terminal half-life in rat administered with 0.5 mg/kg, iv; format: functional, organism-based; parameters: dose 0.5 mg/kg; outline: as §1

Sequence of Cathepsin S (P25774 whole entry): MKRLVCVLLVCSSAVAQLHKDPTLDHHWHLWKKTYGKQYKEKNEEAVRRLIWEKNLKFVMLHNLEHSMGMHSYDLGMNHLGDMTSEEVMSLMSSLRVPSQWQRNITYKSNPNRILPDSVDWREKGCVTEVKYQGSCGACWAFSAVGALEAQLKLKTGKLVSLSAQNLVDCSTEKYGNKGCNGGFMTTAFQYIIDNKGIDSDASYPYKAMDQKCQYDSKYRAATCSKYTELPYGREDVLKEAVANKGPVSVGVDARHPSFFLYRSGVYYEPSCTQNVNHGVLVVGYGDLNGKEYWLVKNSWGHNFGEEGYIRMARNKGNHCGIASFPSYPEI
Sequence of Procathepsin L (P07711 whole entry): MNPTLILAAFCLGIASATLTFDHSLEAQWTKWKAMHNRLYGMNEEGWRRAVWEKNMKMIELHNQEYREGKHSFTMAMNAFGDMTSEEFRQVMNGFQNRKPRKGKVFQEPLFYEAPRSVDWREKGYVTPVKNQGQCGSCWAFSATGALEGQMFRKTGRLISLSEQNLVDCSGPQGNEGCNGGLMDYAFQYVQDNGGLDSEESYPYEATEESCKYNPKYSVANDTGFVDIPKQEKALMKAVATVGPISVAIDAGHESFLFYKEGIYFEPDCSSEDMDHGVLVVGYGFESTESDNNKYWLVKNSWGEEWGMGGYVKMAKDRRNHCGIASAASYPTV

SMILES	Ki (Cathepsin B)	Ki (Cathepsin S)	Ki (Procathepsin L)	Ki [1]	IC50 (Osteoclast)	Cmax [2]	MRT (Rattus norvegicus [3])	T1/2 (Rattus norvegicus [4])
CCCC[C@H](NC(=O)OCc1ccccc1)C(=O)NCC#N	> 150 µM	0.86 µM	37 µM	0.49 µM				
N#CCNC(=O)[C@@H](NC(=O)OCc1ccccc1)c1ccccc1	> 150 µM	3.5 µM	88 µM	17 µM				
CC[C@H](C)[C@H](NC(=O)OCc1ccccc1)C(=O)NCC#N	70 µM	14 µM	25 µM	1.5 µM				
CC(C[C@H](NC(=O)OCc1ccccc1)C(=O)NCC#N)C(F)(F)F (some centres undefined)	> 150 µM	0.4 µM	22 µM	0.35 µM				
N#CCNC(=O)C1(NC(=O)OCc2ccccc2)CC1	> 150 µM	> 150 µM	> 150 µM	> 150 µM				
CC(C)C[C@](C)(NC(=O)OCc1ccccc1)C(=O)NCC#N	> 150 µM	4.2 µM	> 150 µM	1.8 µM				
CN1CCN(S(=O)(=O)c2ccc(C(=O)NC3(C(=O)NCC#N)CCCCC3)cc2)CC1	3.1 µM	102 µM	71 µM	0.013 µM				
C[C@@H](O)[C@H](NC(=O)OCc1ccccc1)C(=O)NCC#N	> 150 µM	42 µM	14 µM	11 µM				
CN1CCN(C(=O)c2ccc(C(=O)NC3(C(=O)NCC#N)CCCCC3)cc2)CC1	13 µM	110 µM	> 150 µM	0.014 µM				
N#CCNC(=O)C1(NC(=O)c2csc(-c3ccncc3)n2)CCCCC1	9.3 µM	4 µM	> 150 µM	0.15 µM				
CC(C)C[C@@H](NC(=O)OCc1ccccc1)C(=O)NCC#N	> 150 µM	13.6 µM	> 150 µM	13 µM				
N#CCNC(=O)C1(NC(=O)OCc2ccccc2)CCCC1	110 µM	> 150 µM	> 150 µM	1.5 µM				
N#CCNC(=O)C1(NC(=O)c2ccc(-c3csc(CN4CCOCC4)n3)cc2)CCCCC1	3.8 µM	0.25 µM	2.2 µM	0.0087 µM	0.21 µM	0.55 µM	0.26 h	
N#CCNC(=O)C1(NC(=O)c2ccc(N)cc2)CCCCC1	10 µM	6.5 µM	45 µM	0.032 µM				
N#CCNC(=O)C1(NC(=O)c2ccc(N3CCOCC3)cc2)CCCCC1	8.6 µM	42 µM	50 µM	0.019 µM				
N#CCNC(=O)C1(NC(=O)c2cccc(-c3ccccc3)c2)CCCCC1	8.3 µM	1.9 µM	22 µM	0.21 µM				
N#CCNC(=O)C1(NC(=O)OCc2ccccc2)CCCCC1	64 µM	31 µM	95 µM	0.084 µM				
N#CCNC(=O)C1(NC(=O)c2ccc(Br)s2)CCCCC1	3.1 µM	1.4 µM	5.9 µM	0.016 µM				
CC(C)(C)C[C@H](NC(=O)OCc1ccccc1)C(=O)NCC#N	63 µM	0.15 µM	23 µM	0.23 µM				
N#CCNC(=O)C1(NC(=O)c2ccc(-c3csc(N4CCOCC4)n3)cc2)CCCCC1	3.1 µM	13 µM	74 µM	0.0023 µM	0.035 µM	1.4 µM	0.467 h	0.483 h
N#CCNC(=O)C1(NC(=O)c2cccc(Br)c2)CCCCC1	7.9 µM	6.2 µM	7.9 µM	0.23 µM				
CC(C)(C)[C@H](NC(=O)OCc1ccccc1)C(=O)NCC#N	> 150 µM	> 150 µM	> 150 µM	1.9 µM				
N#CCNC(=O)C1(NC(=O)c2ccc(-c3csc(N4CC[C@@H](N)C4)n3)cc2)CCCCC1	3 µM	4.5 µM	7.5 µM	0.0014 µM	0.052 µM	0.84 µM	0.893 h	0.883 h
N#CCNC(=O)[C@H](Cc1ccc2ccccc2c1)NC(=O)OCc1ccccc1	3 µM	0.18 µM	0.054 µM	30 µM				
CN(C)c1ccc(C(=O)NC2(C(=O)NCC#N)CCCCC2)cc1	5.2 µM	35 µM	48 µM	0.0033 µM				
CC(C)C[C@H](NC(=O)OCc1ccccc1)C(=O)NCC#N	123 µM	0.143 µM	2.79 µM	0.0347 µM				
N#CCNC(=O)C1(NC(=O)CCc2ccccc2)CCCCC1	99 µM	34 µM	> 150 µM	0.41 µM				

These reach a lower Ki (Cathepsin B). Values come first.

Ki (Cathepsin B)	Ki (Cathepsin S)	Ki (Procathepsin L)	Ki [1]	IC50 (Osteoclast)	Cmax [2]	SMILES	MRT (Rattus norvegicus [3])	T1/2 (Rattus norvegicus [4])
1.8 µM	2.5 µM	0.42 µM	0.0054 µM	0.037 µM		N#CCNC(=O)C1(NC(=O)c2ccc(-c3ccc(-c4ccno4)cc3)cc2)CCCCC1		
1.5 µM	42 µM	19 µM	0.00094 µM	0.06 µM	0.43 µM	CN1CCN(Cc2nc(-c3ccc(C(=O)NC4(C(=O)NCC#N)CCCCC4)cc3)cs2)CC1	1.25 h	1.28 h
0.74 µM	68 µM	11 µM	0.00057 µM	0.043 µM	1.4 µM	N#CCNC(=O)C1(NC(=O)c2ccc(-c3csc(OC4CCNCC4)n3)cc2)CCCCC1	1.23 h	2.53 h
2.3 µM	10 µM	17 µM	0.018 µM			N#CCNC(=O)C1(NC(=O)c2ccc(Br)cc2)CCCCC1		
1.4 µM	3.2 µM	15 µM	0.0016 µM	0.011 µM	0.43 µM	CC(C)N(C)C1CCN(c2nc(-c3ccc(C(=O)NC4(C(=O)NCC#N)CCCCC4)cc3)cs2)CC1	2.02 h	1.92 h
2.9 µM	28 µM	18 µM				CCCN1CCN(c2ccc(C(=O)NC3(C(=O)NCC#N)CCCCC3)cc2)CC1 [BALICATIB]		
2.7 µM	16 µM	9.6 µM	0.0015 µM			CN1CCN(c2ccc(C(=O)NC3(C(=O)NCC#N)CCCCC3)cc2)CC1		
0.34 µM	8.7 µM	2 µM	< 0.00025 µM	0.033 µM		CN1CCC(N(C)c2ccc(-c3ccc(C(=O)NC4(C(=O)NCC#N)CCCCC4)cc3)cc2)C1 (centres undefined)		
0.76 µM	33 µM	12 µM	0.00059 µM	0.019 µM	0.66 µM	CC(C)NC1CCN(c2nc(-c3ccc(C(=O)NC4(C(=O)NCC#N)CCCCC4)cc3)cs2)CC1	2.42 h	2.55 h
1.1 µM	30 µM	7.6 µM	0.00095 µM	0.046 µM	0.44 µM	CN1CCC(C)(c2nc(-c3ccc(C(=O)NC4(C(=O)NCC#N)CCCCC4)cc3)cs2)CC1	2.33 h	2.28 h
1.3 µM	20 µM	6.4 µM	0.00048 µM	0.004 µM	1.78 µM	COCCN1CCN(c2nc(-c3ccc(C(=O)NC4(C(=O)NCC#N)CCCCC4)cc3)cs2)CC1	0.683 h	1.97 h
1.7 µM	26 µM	12 µM	0.00079 µM	0.11 µM	0.3 µM	CN(C)C1CCN(c2nc(-c3ccc(C(=O)NC4(C(=O)NCC#N)CCCCC4)cc3)cs2)C1 (centres undefined)	0.683 h	0.633 h
1.3 µM	8.8 µM	23 µM	0.0062 µM			N#CCNC(=O)C1(NC(=O)c2ccc(-c3ccccc3)cc2)CCCCC1		
0.59 µM	10 µM	4 µM	< 0.00025 µM	0.024 µM		CN1CCC[C@H]1COc1ccc(-c2ccc(C(=O)NC3(C(=O)NCC#N)CCCCC3)cc2)cc1		
1.1 µM	15 µM	18 µM	0.013 µM			C#Cc1ccc(C(=O)NC2(C(=O)NCC#N)CCCCC2)cc1		
0.84 µM	17 µM	> 150 µM	0.00047 µM	0.008 µM	0.49 µM	N#CCNC(=O)C1(NC(=O)c2ccc(-c3csc(N4CCN(C5CCOCC5)CC4)n3)cc2)CCCCC1	0.983 h	1.07 h
0.68 µM	5.7 µM	3.2 µM	0.002 µM			CN(C)c1ccc(-c2ccc(C(=O)NC3(C(=O)NCC#N)CCCCC3)cc2)cc1		
0.89 µM	21 µM	8.9 µM	0.00025 µM	0.011 µM	0.47 µM	CN1CCN(N(C)c2nc(-c3ccc(C(=O)NC4(C(=O)NCC#N)CCCCC4)cc3)cs2)CC1	1.03 h	1.53 h

— ChEMBL document CHEMBL1141198, “Design and synthesis of tri-ring P3 benzamide-containing aminonitriles as potent, selective, orally effective inhibitors of cathepsin K” (J Med Chem, 2005)
